Measured values as given in ChEMBL document CHEMBL2424587, “Antiproliferative activity of abietane diterpenoids against human tumor cells” (J Nat Prod, 2013).

Assays:
Format in all cases: functional, cell-based
SK-MEL-1 = assay: Cytotoxicity against human SK-MEL-1 cells after 72 hrs by MTT assay; conditions: SK-MEL-1, 72 h
In short: (§1)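 MTT assay: 1 × 10^4 exponentially growing cells per well incubated 72 h over a range of compound concentrations; MTT 0.5 mg/mL for 4 h at 37 °C, then 10% SDS in 0.05 M HCl overnight at room temperature in the dark; absorbance at 570 nm. Leukemia and SK-MEL-1 lines grown in RPMI 1640, MCF-7 in DMEM, both with 10% heat-inactivated FBS. IC50 given as mean ± SEM of 3–5 independent experiments, each in triplicate.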

MCF7 = assay: Cytotoxicity against human MCF7 cells after 72 hrs by MTT assay; conditions: MCF7, 72 h; in short: as §1
MOLT-3 = assay: Cytotoxicity against human MOLT3 cells after 72 hrs by MTT assay; conditions: MOLT-3, 72 h; in short: as §1
U-937 = assay: Cytotoxicity against human U937 cells after 72 hrs by MTT assay; conditions: U-937, 72 h; in short: as §1
HL-60 = assay: Cytotoxicity against human HL60 cells after 72 hrs by MTT assay; conditions: HL-60, 72 h; in short: as §1

| Structure (SMILES) | IC50 (SK-MEL-1) | IC50 (MCF7) | IC50 (MOLT-3) | IC50 (U-937) | IC50 (HL-60) |
| --- | --- | --- | --- | --- | --- |
| CCCC(=O)O[C@@H]1[C@@H](OC(C)=O)C2=C(C(=O)C(O)=C(C(C)C)C2=O)[C@@]2(C)CCCC(C)(C)[C@H]12 | 3.6 µM | 6.5 µM | 3.5 µM | 3.4 µM | 5.6 µM |
| COc1ccc(C(=O)OC/C=C(\C)C[C@@H](O)[C@@]2(C)[C@H](C)CC=C3[C@@H]2CCCC3(C)C)cc1 | > 30 µM | > 30 µM | > 30 µM | > 30 µM | > 30 µM |
| CCCC(=O)OC/C=C(\C)C[C@@H](O)[C@@]1(C)[C@H](C)CC=C2[C@@H]1CCCC2(C)C | > 30 µM | > 30 µM | > 30 µM | > 30 µM | > 30 µM |
| CC(=O)OC1=C2C(C)(C)CCC[C@]2(C)c2c(cc(C(C)C)c(OC(C)=O)c2OC(C)=O)C1=O | 9.9 µM | > 30 µM | 4.6 µM | 4.6 µM | 4.1 µM |
| CC(=O)OC1=C(C(C)C)C(=O)C2=C(C1=O)[C@@]1(C)CCCC(C)(C)[C@@H]1[C@H](OC(C)=O)[C@H]2OC(C)=O | 8.1 µM | 5.9 µM | 3 µM | 6.4 µM | 9 µM |
| CC(=O)O[C@H]1C2=C(C(=O)C(OC(=O)c3ccc(Cl)cc3)=C(C(C)C)C2=O)[C@@]2(C)CCCC(C)(C)[C@@H]2[C@@H]1OC(=O)c1ccc(Cl)cc1 | > 30 µM | > 30 µM | > 30 µM | 5.6 µM | 5.7 µM |
| C/C(=C\COC(=O)c1ccccc1)C[C@@H](O)[C@@]1(C)[C@H](C)CC=C2[C@@H]1CCCC2(C)C | > 30 µM | > 30 µM | > 30 µM | > 30 µM | > 30 µM |
| C/C(=C\CO)C[C@@H](O)[C@@]1(C)[C@H](C)CC=C2[C@@H]1CCCC2(C)C | > 30 µM | > 30 µM | > 30 µM | > 30 µM | > 30 µM |
| COC(=O)/C=C(\C)C[C@@H](OC(C)=O)[C@@]1(C)[C@H](C)CC=C2[C@@H]1CCCC2(C)C | > 30 µM | > 30 µM | > 30 µM | > 30 µM | > 30 µM |
| CC(=O)Oc1c(C(C)C)cc2c(c1OC(C)=O)[C@@]1(C)CCCC(C)(C)C1=C(O)C2=O | 24.1 µM | > 30 µM | 13.4 µM | 8.4 µM | 11.5 µM |
| CC(C)C1=C(O)C(=O)C2=C(CC[C@H]3C(C)(C)CCC[C@]23C)C1=O [ROYLEANONE] | > 30 µM | > 30 µM | 13.6 µM | > 30 µM | > 30 µM |
| CCC(=O)OC1=C(C(C)C)C(=O)C2=C(C1=O)[C@@]1(C)CCCC(C)(C)[C@@H]1[C@H](OC(=O)CC)[C@H]2OC(C)=O | 27.4 µM | 28.3 µM | 10.8 µM | 3.9 µM | 4.7 µM |
| CC(=O)O[C@H]1C2=C(C(=O)C(O)=C(C(C)C)C2=O)[C@@]2(C)CCCC(C)(C)[C@@H]2[C@@H]1OC(=O)c1ccc([N+](=O)[O-])cc1 | 6.7 µM | 9.1 µM | 1.5 µM | 1.4 µM | 3.8 µM |
| CC(=O)O[C@H](C/C(C)=C/CO)[C@@]1(C)[C@H](C)CC=C2[C@@H]1CCCC2(C)C | > 30 µM | > 30 µM | > 30 µM | > 30 µM | > 30 µM |
| CCO[C@@H]1C[C@H]2C(C)(C)CCC[C@]2(C)C2=C1C(=O)C(C(C)C)=C(O)C2=O | > 30 µM | > 30 µM | > 30 µM | > 30 µM | > 30 µM |
| CCC(=O)OC/C=C(\C)C[C@@H](O)[C@@]1(C)[C@H](C)CC=C2[C@@H]1CCCC2(C)C | > 30 µM | > 30 µM | > 30 µM | 24.7 µM | > 30 µM |
| C[C@H]1Cc2c(O)c3c(c(O)c2O1)[C@@]1(C)CCC(=O)C(C)(C)C1=C(O)C3=O [TEUVINCENONE A] | > 30 µM | > 30 µM | 2.7 µM | 1.5 µM | 3.5 µM |
| CC(C)C1=CC2=CC(=O)[C@H]3C(C)(C)CCC[C@]3(C)C2=C(O)C1=O [TAXODIONE] | 9.6 µM | > 30 µM | 1.8 µM | 3 µM | 4.8 µM |
| CC(=O)O[C@@H]1[C@@H](OC(C)=O)C2=C(C(=O)C(O)=C(C(C)C)C2=O)[C@@]2(C)CCCC(C)(C)[C@H]12 | 16.2 µM | 23.3 µM | 5.4 µM | 12.1 µM | 15.9 µM |
| COc1c(O)c2c(c(O)c1C(C)C)C(=O)C[C@H]1C(C)(C)CCC[C@]21C [INUROYLEANOL] | > 30 µM | > 30 µM | > 30 µM | 11.1 µM | 20.8 µM |
| CC(=O)O[C@H](C/C(C)=C/C(=O)O)[C@@]1(C)[C@H](C)CC=C2[C@@H]1CCCC2(C)C | > 30 µM | > 30 µM | > 30 µM | > 30 µM | > 30 µM |
| CC(=O)O[C@H]1C2=C(C(=O)C(O)=C(C(C)C)C2=O)[C@@]2(C)CCCC(C)(C)[C@@H]2[C@@H]1O | 29.1 µM | 6.8 µM | 12.7 µM | 13.7 µM | 25.4 µM |
| CC(=O)O[C@H]1C2=C(C(=O)C(OC(=O)c3ccc([N+](=O)[O-])cc3)=C(C(C)C)C2=O)[C@@]2(C)CCCC(C)(C)[C@@H]2[C@@H]1O | 5.7 µM | 11.4 µM | 10 µM | 1.1 µM | 8.4 µM |
| CCC(=O)O[C@@H]1[C@@H](OC(C)=O)C2=C(C(=O)C(O)=C(C(C)C)C2=O)[C@@]2(C)CCCC(C)(C)[C@H]12 | 9 µM | 17.1 µM | 6.3 µM | 7 µM | 11.8 µM |
| COc1cc([C@@H]2c3cc4c(cc3[C@@H](O[C@@H]3O[C@@H]5CO[C@@H](C)O[C@H]5[C@H](O)[C@H]3O)[C@H]3COC(=O)[C@H]23)OCO4)cc(OC)c1O [ETOPOSIDE] |  |  |  | 1.4 µM | 0.5 µM |
| COc1c(O)c2c(c(O)c1C(C)C)C(=O)C[C@H]1C(C)=C(C)C(=O)C[C@]21C | > 30 µM | > 30 µM | > 30 µM | > 30 µM | > 30 µM |
| CC(C)c1c(O)c(O)c2c(c1O)C(=O)C(O)=C1C(C)(C)CCC[C@@]12C | 10 µM | 27.5 µM | 8.8 µM | 4.3 µM | 4.1 µM |
